Calls of active or inactive are those of the source. The calls are words filed in the database; no cut-off is given here.
Experiments:
[1] = target: T1, 5-hydroxytryptamine receptor 2C (Homo sapiens) (UniProt P28335); assay: Agonist activity at human 5HT2C receptor expressed in HEK293 cells assessed as induction of intracellular calcium release by fluorescence assay relative to 5HT; assay type: functional, cell-based
T1 sequence (whole entry): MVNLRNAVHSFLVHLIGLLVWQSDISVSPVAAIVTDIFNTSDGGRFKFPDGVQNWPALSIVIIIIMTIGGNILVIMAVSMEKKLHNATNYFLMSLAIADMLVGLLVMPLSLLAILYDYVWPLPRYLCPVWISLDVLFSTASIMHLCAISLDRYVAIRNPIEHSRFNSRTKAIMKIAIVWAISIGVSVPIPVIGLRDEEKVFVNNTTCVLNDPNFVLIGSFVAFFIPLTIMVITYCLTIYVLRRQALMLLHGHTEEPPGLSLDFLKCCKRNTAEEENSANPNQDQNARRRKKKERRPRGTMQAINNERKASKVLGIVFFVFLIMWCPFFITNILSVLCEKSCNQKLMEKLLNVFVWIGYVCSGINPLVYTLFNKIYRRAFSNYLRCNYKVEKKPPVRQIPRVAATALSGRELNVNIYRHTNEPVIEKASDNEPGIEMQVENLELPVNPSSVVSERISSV
Method in brief: (§1)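 Stable polyclonal 5-HT2A or 5-HT2C HEK293 cells seeded on poly-D-lysine plates (6 × 10⁴ cells/well). Next day loaded with Fluo-4/AM for 1 h at 37 °C in HBSS/20 mM HEPES/1 mM CaCl₂/1 mM MgCl₂/2.5 mM probenecid, pH 7.4. Fluorescence (485 ex/525 em) recorded before and up to 90 s after agonist. Response relative to 5-HT on the same plate. Duplicate, at least three times.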

[2] = target: T2, 5-hydroxytryptamine receptor 2A (Homo sapiens, UniProt P28223); assay: Agonist activity at human 5HT2A receptor expressed in HEK293 cells assessed as accumulation of IP1 incubated for 1 hr at 37 degC followed by 15 mins at RT by TR-FRET assay; assay type: functional, cell-based
T2 sequence (P28223 whole entry): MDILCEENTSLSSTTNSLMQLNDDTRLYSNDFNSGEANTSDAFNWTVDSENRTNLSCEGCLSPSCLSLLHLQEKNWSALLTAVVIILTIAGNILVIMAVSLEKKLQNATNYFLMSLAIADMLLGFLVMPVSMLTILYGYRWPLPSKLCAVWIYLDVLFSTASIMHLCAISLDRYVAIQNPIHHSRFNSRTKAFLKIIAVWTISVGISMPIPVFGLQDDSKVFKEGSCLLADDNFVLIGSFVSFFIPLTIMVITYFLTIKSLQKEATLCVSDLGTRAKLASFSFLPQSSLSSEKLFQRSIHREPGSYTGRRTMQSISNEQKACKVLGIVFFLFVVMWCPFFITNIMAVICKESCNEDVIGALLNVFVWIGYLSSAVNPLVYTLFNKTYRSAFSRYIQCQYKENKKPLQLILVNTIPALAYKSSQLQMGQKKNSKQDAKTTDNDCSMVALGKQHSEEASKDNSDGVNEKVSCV

[3] = target: T1, 5-hydroxytryptamine receptor 2C (Homo sapiens); assay: Agonist activity at human 5HT2C receptor expressed in HEK293 cells assessed as accumulation of IP1 incubated for 1 hr at 37 degC followed by 15 mins at RT by TR-FRET assay relative to 5HT; assay type: functional, cell-based
Method in brief: (§2)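 Polyclonal HEK293 lines stably expressing human 5-HT2A (variant 1) or 5-HT2C (INI isoform), detached and suspended at 1 × 10⁷ cells/mL in HBSS with 20 mM HEPES, 1 mM CaCl₂, 1 mM MgCl₂, pH 7.4. Ligands in buffer with 40 mM LiCl. Incubated 1 h at 37 °C, then 15 min RT. IP1 read by HTRF 665/615 ratio. Triplicate, at least four times.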

[4] = target: T3, 5-hydroxytryptamine receptor 2C (Homo sapiens, UniProt P28335); assay: Displacement of [3H]mesulergine from human 5HT2C receptor expressed in tsA201 cell membranes after 1 hr by scintillation counting analysis
T3 sequence (P28335 whole entry): T1 sequence (whole entry)

[5] = target: T3, 5-hydroxytryptamine receptor 2C; assay: Agonist activity at human 5HT2C receptor expressed in HEK293 cells assessed as accumulation of IP1 incubated for 1 hr at 37 degC followed by 15 mins at RT by TR-FRET assay; assay type: functional, cell-based
[6] = target: T2, 5-hydroxytryptamine receptor 2A; assay: Agonist activity at human 5HT2A receptor expressed in HEK293 cells assessed as induction of intracellular calcium release by fluorescence assay relative to 5HT; assay type: functional, cell-based; method in brief: as §1
[7] = target: T3, 5-hydroxytryptamine receptor 2C; assay: Agonist activity at human 5HT2C receptor expressed in HEK293 cells assessed as induction of intracellular calcium release measured for 90 secs by fluorescence assay; assay type: functional, cell-based
[8] = target: T2, 5-hydroxytryptamine receptor 2A; assay: Agonist activity at human 5HT2A receptor expressed in HEK293 cells assessed as induction of intracellular calcium release measured for 90 secs by fluorescence assay; assay type: functional, cell-based
[9] = target: T2, 5-hydroxytryptamine receptor 2A; assay: biochemical; assay type: cell-based, tsA201
[10] = target: T2, 5-hydroxytryptamine receptor 2A; assay: Agonist activity at human 5HT2A receptor expressed in HEK293 cells assessed as accumulation of IP1 incubated for 1 hr at 37 degC followed by 15 mins at RT by TR-FRET assay relative to 5HT; assay type: functional, cell-based; method in brief: as §2
[11] = target: T2, 5-hydroxytryptamine receptor 2A; assay: Antagonist activity at human 5HT2A receptor expressed in HEK293 cells assessed as inhibition of 5HT-induced intracellular calcium release at 1 mM measured for 90 secs by fluorescence assay; assay type: functional, cell-based
Method in brief: (§3)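 Fluo-4/Ca²⁺ read-out in stable h5-HT2A or h5-HT2C HEK293 cells (HBSS/HEPES/probenecid buffer, pH 7.4). Antagonist was added after the dye-loading wash, then cells were challenged with an EC₇₅−EC₈₅ concentration of 5-HT. Emission at 525 nm was monitored up to 90 s after agonist addition. Duplicate, repeated in independent experiments.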

[12] = target: T2, 5-hydroxytryptamine receptor 2A; assay: Agonist activity at human 5HT2A receptor expressed in HEK293 cells assessed as induction of intracellular calcium release at 1 mM measured for 90 secs by fluorescence assay; assay type: functional, cell-based
Method in brief: (§4)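 Stable polyclonal h5-HT2A or h5-HT2C HEK293 cells plated on poly-D-lysine wells, loaded next day with Fluo-4/AM for 1 h at 37 °C. Buffer was HBSS with 20 mM HEPES, 1 mM CaCl₂, 1 mM MgCl₂, 2.5 mM probenecid, pH 7.4. Fluorescence read at 485/525 nm before and up to 90 s after agonist addition. Responses normalised to 5-HT on the same plate. Duplicate, 4−10 experiments.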

[13] = target: T1, 5-hydroxytryptamine receptor 2C (Homo sapiens); assay: Antagonist activity at human 5HT2C receptor expressed in HEK293 cells assessed as inhibition of 5HT-induced intracellular calcium release at 1 mM measured for 90 secs by fluorescence assay; assay type: functional, cell-based; method in brief: as §3
[14] = target: T1, 5-hydroxytryptamine receptor 2C (Homo sapiens); assay: Agonist activity at human 5HT2C receptor expressed in HEK293 cells assessed as induction of intracellular calcium release at 1 mM measured for 90 secs by fluorescence assay; assay type: functional, cell-based; method in brief: as §4
[15] = target: T4, 5-hydroxytryptamine receptor 2C (Rattus norvegicus) (UniProt P08909); assay: Displacement of [125I]-N-(p-I-Bn)-THAZ from 5HT2C receptor in rat midbrain membrane after 1 hr by scintillation counting analysis; assay type: cell membranes
T4 sequence (whole entry): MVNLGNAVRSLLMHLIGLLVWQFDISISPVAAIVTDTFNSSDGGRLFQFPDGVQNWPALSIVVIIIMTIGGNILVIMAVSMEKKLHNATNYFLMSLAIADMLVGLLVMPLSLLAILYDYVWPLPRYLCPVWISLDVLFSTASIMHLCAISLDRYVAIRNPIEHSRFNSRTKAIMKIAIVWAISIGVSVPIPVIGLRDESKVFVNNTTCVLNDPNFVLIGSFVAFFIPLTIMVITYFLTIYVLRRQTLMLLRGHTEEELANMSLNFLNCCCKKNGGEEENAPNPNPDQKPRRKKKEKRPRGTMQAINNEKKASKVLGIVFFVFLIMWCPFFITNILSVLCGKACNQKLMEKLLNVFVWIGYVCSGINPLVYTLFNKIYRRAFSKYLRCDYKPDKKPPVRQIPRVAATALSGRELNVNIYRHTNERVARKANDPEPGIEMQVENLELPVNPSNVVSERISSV

[16] = target: T4, 5-hydroxytryptamine receptor 2C (Rattus norvegicus); assay: Displacement of [125I]-N-(p-I-Bn)-THAZ from 5HT2C receptor in rat hippocampal membrane after 1 hr by scintillation counting analysis; assay type: cell membranes; conditions: Hippocampus
[17] = target: T4, 5-hydroxytryptamine receptor 2C (Rattus norvegicus); assay: Displacement of [125I]-N-(p-I-Bn)-THAZ from 5HT2C receptor in rat cerebellum membrane after 1 hr by scintillation counting analysis; assay type: cell membranes
[18] = target: T4, 5-hydroxytryptamine receptor 2C (Rattus norvegicus); assay: Displacement of [125I]-N-(p-I-Bn)-THAZ from 5HT2C in rat cerebral cortex membrane up to 50 uM after 1 hr by scintillation counting analysis; assay type: cell membranes
[19] = target: T4, 5-hydroxytryptamine receptor 2C (Rattus norvegicus); assay: Displacement of [125I]-N-(p-I-Bn)-THAZ from 5HT2C in rat cerebral cortex membrane at 300 uM after 1 hr by scintillation counting analysis; assay type: cell membranes

Row | SMILES | Emax [1] [%] | Ki [4] [µM] | Emax [6] [%] | EC50 ([7]; read-out: EC50) [µM] | EC50 ([8]; read-out: EC50) [µM] | Ki ([9]; read-out: Ki) [µM] | Activity [11] | Activity [12] | Activity [13] | EC50 ([7]; hek293, read-out: EC50) [µM] | EC50 ([7]; read-out: pEC50 (converted)) [µM] | Activity [14] | EC50 ([8]; hek293, read-out: EC50) [µM] | EC50 ([8]; read-out: pEC50 (converted)) [µM] | further results
1 | Clc1cncc(N2CCNCC2)n1 [MK-212] | 93 | 3.4 | 97 | 0.028 | 0.42 | 21 |  |  |  |  |  |  |  |  | EC50 [2]: 1.2 µM; Emax [3]: 93%; EC50 [5]: 0.16 µM; Emax [10]: 101%
2 | Clc1cccc(COc2cncc(N3CCNCC3)n2)c1 | 103 | 0.0093 | 88 | 0.0019 | 0.076 | 0.081 |  |  |  |  |  |  |  |  | EC50 [2]: 0.14 µM; Emax [3]: 109%; EC50 [5]: 0.0081 µM; Emax [10]: 90%
3 | Oc1noc2c1CCNCC2 |  | > 300 |  |  |  | > 300 | inactive | inactive | inactive | > 1000 | > 1000 | inactive | > 1000 | > 1000 | Ki ([9]; read-out: pKi (converted)): > 316 µM
4 | CN1CCN2c3ccccc3Cc3ccccc3C2C1 (stereo not drawn) |  |  |  |  |  |  |  |  |  |  |  |  |  |  | Activity [15]: inactive; Activity [16]: inactive; Activity [17]: inactive; Activity [18]: inactive
5 | NCCc1ccc(O)c(O)c1 |  |  |  |  |  |  |  |  |  |  |  |  |  |  | Activity [19]: inactive
6 | N[C@@H](CCC(=O)O)C(=O)O |  |  |  |  |  |  |  |  |  |  |  |  |  |  | Activity [19]: inactive
7 | CCOc1noc2c1CCNC2 |  |  |  |  |  |  | inactive | inactive | inactive | > 1000 | > 1000 | inactive | > 1000 | > 1000 | 
8 | CCOc1noc2c1CCNCC2 | 67 | 100 | 42 | 3 | 7.9 | 100 |  |  |  |  |  |  |  |  | 
9 | Cc1cc2c(cc1Cl)N(C(=O)Nc1ccc(Oc3cccnc3C)nc1)CC2 |  |  |  |  |  |  |  |  |  |  |  |  |  |  | Activity [18]: inactive
10 | CCn1oc2c(c1=O)CNCC2 |  |  |  |  |  |  | inactive | inactive | inactive | > 1000 | > 1000 | inactive | > 1000 | > 1000 | 
11 | O=c1c2c(on1Cc1ccccc1)CCCNC2 |  |  |  |  |  |  | inactive | inactive | inactive | > 1000 | > 1000 | inactive | > 1000 | > 1000 | 
12 | O=c1c2c(on1Cc1ccccc1I)CCNCC2 |  | 7.2 |  |  |  |  |  |  |  |  |  |  |  |  | 
13 | O=C1Nc2cc(Cl)c(Cl)cc2N2CCNCC12 (stereo not drawn) | 95 |  | 110 | 0.0073 | 0.012 |  |  |  |  |  |  |  |  |  | 

— ChEMBL document CHEMBL2331121, “Design, synthesis, and pharmacological characterization of N- and O-substituted 5,6,7,8-tetrahydro-4H-isoxazolo[4,5-d]azepin-3-ol analogues: novel 5-HT(2A)/5-HT(2C) receptor agonists with pro-cognitive properties” (J Med Chem, 2013)
